In ChEMBL document CHEMBL4513216, “Probing the Open Global Health Chemical Diversity Library for Multistage-Active Starting Points for Next-Generation Antimalarials” (ACS Infect Dis, 2020):

Test: Toxicity liver stage against HepG2, at 10uM
Type: cell-based
Parameters: test concentration 10 uM, cell line HepG2-A16-CD81EGFP
Conditions: human, HepG2-A16-CD81EGFP cells; read-out: INHIBITION
In short: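 Uninfected HepG2-A16-CD81EGFP cells, 3 × 10^3 per well, 1536-well, plated on prespotted compound at 10 μM final, parasite-free screening media added to match infected plates; puromycin 10 μM positive, DMSO 0.5% negative; run in parallel with 48 h PbLuc assay at 37 °C, 5% CO2; viability by CellTiter-Glo luminescence, normalized to controls.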

Row | SMILES | cytotoxicity at 10 µM
1 | CC(C)CCC(=O)N1CCN(C(=O)c2ccc(-n3cccn3)cc2)CC1 | 4.28%
2 | Cc1c(C(=O)O)sc2nc(Cc3ccccc3)nc(N)c12 | -0.924%
3 | Cc1ccccc1C(=O)Nc1ccc([C@H]2OCC(=O)N(C)[C@@H]2CO)cc1 | 0.461%
4 | CCOC(=O)c1nc(COc2ccc(CC(N)=O)cc2)no1 | -6.24%
5 | COc1ccc2nnc(CCC(=O)Nc3nc4c(s3)CCCC4)n2n1 | -6.98%
6 | Cc1nnsc1C(=O)NCc1nn(C)c2c1COCC2 | -0.543%
7 | CCOCC(=O)NCC(CC)(OC)c1ccccc1 (configuration not stated) | -0.478%
8 | CCn1cc2c(n1)C(COCC1CC1)CN(C(=O)c1ccsc1)C2 (configuration not stated) | 18.6%
9 | O=C(N1CCCC1)C12CC(CN1Cc1nccs1)C2 | -11.5%
10 | CN1Cc2ccccc2CC2(CCN(c3ncc(F)cn3)CC2)C1=O | 6.59%
11 | O=C(Cc1cccnc1)N1CCC2(CCN(C3CCOC3)CC2)C1 (configuration not stated) | 5.08%
12 | O=C1CCC2(CCCN(c3ncc(F)cn3)CC2)N1Cc1ccccc1 (configuration not stated) | 2.87%
13 | O=C(O)c1nnn(Cc2cccc(C(F)(F)F)c2)c1-c1ccccn1 | 2.27%
14 | COc1ccc(OC)c(C(C)NC(=O)c2nn(C)c(C)c2Br)c1 (configuration not stated) | 5.38%
15 | COc1cccc([C@@]2(O)CC[C@@H]3CN(C(=O)c4cn(C)nc4C)C[C@@H]32)c1 | 3.51%
16 | Oc1cc(C2CCCCN2CC2CC2)nc(-c2ccncc2)n1 (configuration not stated) | 9.77%
17 | Cc1cc(N2CCC(Cc3ccncc3)C2)ncn1 (configuration not stated) | 0.328%
18 | Cc1cc(N2CCC(Cc3cccnc3)C2)ncn1 (configuration not stated) | -2.15%
19 | CC1(c2cc[nH]n2)CCN(C(=O)c2ccc(Cl)cc2)CC1 | 0.812%
20 | COCCN1CCC(c2ncc(C(=O)N3CCOCC3)c(C)n2)CC1 | 1.36%
21 | c1cc(N2CCCCC2)ccc1-c1noc(CN2CCOCC2)n1 | -1.59%
22 | O=C(CC1CCCC1)N1CCC(c2cc3ncccc3c(O)n2)CC1 | -24.7%
23 | COc1ccccc1Oc1cncc(C2CCCN(C)C2)n1 (configuration not stated) | -3.8%

Row | SMILES | cytotoxicity at 10 µM
24 | CC(=O)N1CCCC(c2ccnc(N(C)C)n2)C1 (configuration not stated) | -16.2%
25 | Cc1cnc(N)c(C(=O)C2CCN(C(=O)c3cnc(C)nc3C)CC2)c1 | -18%
26 | CC(=O)N1CCC(c2ccnc(Nc3cncnc3)n2)CC1 | -33.2%
27 | c1cnc2[nH]c(C3CCCC3)c(CN3CCCCC3)c2c1 | -26.9%
28 | CS(=O)(=O)N1CCCC(Cc2cncc(-c3ccccc3C(=O)O)n2)C1 (configuration not stated) | -6.41%
29 | Cc1cc(-c2cnn(CCNC(=O)CCn3cccn3)c2C2CC2)on1 | -4.66%
30 | CCc1nccn1-c1cncc(C2CCCN2Cc2ccccn2)n1 (configuration not stated) | -3.47%
31 | CN(CC(=O)Nc1cnn(-c2ccccc2S(C)(=O)=O)c1)C1CC1 | 0.315%
32 | O=C(Cc1c(F)cccc1Cl)NC1CCCCNC1=O (configuration not stated) | 1.91%
33 | CC(C)OCCS(=O)(=O)NC1CCN(C2CCCC2)C1 (configuration not stated) | 1.68%
34 | CN1CCOC(CNCC(=O)NCCc2ccc(F)cc2)C1 (configuration not stated) | 1.38%
35 | CCc1nc(CC)n(CC(=O)N(CC)CC)n1 | 3.1%
36 | c1ncn(CC2CCCN(CC3CCCCC3)C2)n1 (configuration not stated) | 4.61%
37 | CN(C)c1cc2c(nn1)CCN(C(=O)c1cc3c(s1)CCCC3)C2 | -6.3%
38 | N#CC1(C(=O)N2CCC(Nc3cccnn3)CC2)CCCCC1 | 2.87%
39 | CCOCCCC(=O)N1CCN(C(=O)Cc2cccc(OC)c2)CC1 | -1.86%
40 | N#CCCNC(=O)CSc1cc(F)ccc1F | -3.74%
41 | Cc1nc(NC(=O)C(C)N2CCN(c3cnccn3)CC2)sc1C (configuration not stated) | 4.75%
42 | CC(C)c1n[nH]c(C2CN(Cc3ccno3)CCO2)n1 (configuration not stated) | 5.49%
43 | CCNC(=O)CCN1CCCC1c1cccc2c1OCCO2 (configuration not stated) | -4%
44 | CCOc1cc(CN(C)CC(C)(C)O)ccc1OC(F)F | 2.31%
45 | CC(=O)N1CCN(C(=O)c2cnc(OC(C)C)c(Cl)c2)CC1 | -4.36%
46 | Cc1ccc(OCC(=O)NCc2ccco2)nc1 | -0.224%

Row | SMILES | cytotoxicity at 10 µM
47 | COc1ccc(S(=O)(=O)NC(=O)c2c(C)noc2C(C)C)cc1OC | -2.23%
48 | CCc1nnc2n1CCN(C(=O)c1ccc3[nH]nnc3c1)C2 | -0.337%
49 | COc1ccccc1C(=O)NCCCN1CCCC1C(=O)N(C)C (configuration not stated) | -2.94%
50 | CCCC(=O)NCC(=O)NC1CC(C)(C)Cc2oc(C)cc21 (configuration not stated) | -4.32%
51 | Cc1nccn1CCCNC(=O)C1CCCCN1Cc1ccncc1 (configuration not stated) | -8.18%
52 | CCSc1ccc(NC(=O)NC(C)c2c(C)noc2C)cn1 (configuration not stated) | -3.69%
53 | CCC(CNC(=O)c1nc(=O)[nH][nH]1)Oc1cccc(C(F)(F)F)c1 (configuration not stated) | -6.25%
54 | CCN(CCc1nccs1)C(=O)c1ccco1 | 15.4%
55 | COc1ccc(CC(=O)N2CCC(c3n[nH]c(C4CC4)n3)CC2)cc1 | -14.6%
56 | CCOc1ccc(NC(=O)N(CCC#N)Cc2ccccn2)cc1F | -6%
57 | O=C(c1ccc[nH]1)N1CCCC1c1nc(-c2ccccc2)n[nH]1 (configuration not stated) | 2.57%
58 | Cc1ccc(C2CSCCN2C(=O)c2cc(C(N)=O)cs2)o1 (configuration not stated) | 5.48%
59 | CC(C)c1nc(C2CCCN2c2ccnc(C3CCCC3)n2)no1 (configuration not stated) | 28.5%
60 | N#Cc1c(F)cccc1N1CCCC(C(=O)Nc2nccs2)C1 (configuration not stated) | 8.92%
61 | Cc1c(C(=O)NCCC(=O)N2CCOCC2)oc2c(C)cccc12 | -1.96%
62 | Cc1ccc(OCC(=O)N(C)Cc2ccc(F)cc2)cn1 | 7.88%
63 | CN(C)CC(=O)N1Cc2nc(C(=O)N3CCCN(C)CC3)oc2C1 | -105%
64 | Cn1c2c(c(=O)n1C)CN(C(=O)c1cnccn1)CCC2 | -113%
65 | COCCCn1cnnc1CNC(=O)c1[nH]c2c(C)cc(C)cc2c1C | 5.22%
66 | CN(Cc1ccsc1)C(=O)c1ccc(C2CCCO2)s1 (configuration not stated) | 7.9%
67 | CCN1CCCC(C)(C(=O)NCc2nnnn2-c2ccccc2)C1 (configuration not stated) | -17.7%
68 | Cc1cccc(Cc2nc3c([nH]2)CCCNC3=O)c1 | -12.9%
69 | CCCN1CCC(Cc2noc(-c3[nH]cnc3C)n2)CC1 | 1.34%

Row | SMILES | cytotoxicity at 10 µM
70 | O=C(c1ccc(C2CCCN2)s1)N1CC=CC1 (configuration not stated) | 1.33%
71 | Cc1ccc(-c2nnc(CN3CCOCC(CO)C3)o2)n1C (configuration not stated) | -3.28%
72 | CCC(C(=O)NC1CCCCC1)n1cccc(OC)c1=O (configuration not stated) | -2.23%
73 | Cc1nc(CNC(=O)c2ccc3c(c2)nc(N2CCOCC2)n3C)cs1 | -1.76%
74 | CCC(C(=O)N(C)C)n1ccc2ncccc2c1=O (configuration not stated) | 3.63%
75 | Cc1ccccc1C(C(=O)O)N(C)CC1CCOCC1 (configuration not stated) | 3.88%
76 | O=C(c1cnn2cc(CCO)cnc12)N1CCOC(C(F)(F)F)C1 (configuration not stated) | 3.24%
77 | Cc1ccc(N2CC[C@]3(O)CCN(CCN4CCCC4=O)C[C@@H]3C2)nn1 | -10.1%
78 | CCn1ncnc1C(C)NC(=O)C1CCN(C(C)C)CC1 (configuration not stated) | 18.5%
79 | Cc1cc(CN2CCN(C(=O)C(C)C)[C@@H]3CS(=O)(=O)C[C@@H]32)ccc1F | 3.41%
80 | COc1ncccc1NC(=O)N(CC(C)C)C1CC1 | -0.874%
81 | Cc1ccc(C)c(CS(=O)(=O)CC(=O)NCCCOC(C)C)c1 | -2.51%
82 | CC(C(=O)NCCN1CCOCC1)n1cncn1 (configuration not stated) | -2.85%
83 | O=C(CCS(=O)(=O)C1CCCC1)NCc1ccccc1Cn1cncn1 | -4.9%
84 | Cc1nccn1-c1cc(CNC(=O)NCC2CCCO2)ccn1 (configuration not stated) | -7.9%
85 | CC(C)CN1CC(C(=O)NCCOc2ccc3c(c2)OCO3)CC1=O (configuration not stated) | -1.39%
86 | Cc1cc(C)n(C2CCCN(C(=O)c3ccc(N(C)C)nc3)C2)n1 (configuration not stated) | -4.26%
87 | Cc1cc(C)n(CC2CCCN2C(=O)c2cncnc2C)n1 (configuration not stated) | -2.98%
88 | Cc1noc(C(C)N2CCN(Cc3nc(C)c(C)o3)CC2)n1 (configuration not stated) | 0.397%
89 | COCCN(Cc1nc2c(cnn2C)c(=O)[nH]1)C(C)c1ccccc1 (configuration not stated) | -1.47%
90 | CC1CCN(Cc2ccc(CNC(=O)c3ccn(C)c(=O)c3)cc2)CC1 | -2.94%
91 | Cn1ccc(C(=O)NCc2ccc(CN3CCCC3)cc2)cc1=O | -13.5%
92 | CCc1nc2n(n1)CC(NCc1cnn(Cc3ccccc3)c1)CC2 (configuration not stated) | -10.4%

Row | SMILES | cytotoxicity at 10 µM
93 | Cc1ccc(-n2cc(C(=O)N3CCCC(n4cccn4)C3)nn2)cc1 (configuration not stated) | -20.3%
94 | O=C(NCCCn1ccnc1)NCC(c1ccco1)N1CCCC1 (configuration not stated) | -8.86%
95 | CCn1cnnc1CNC(=O)N1CCN(Cc2ccco2)CC1 | -17.4%
96 | CCc1nc(CN2CCCC(NCc3nc(C)c(C)o3)C2)no1 (configuration not stated) | -12.1%
97 | O=C(CCc1nccs1)N1CCN(c2nccs2)CC1 | -21.8%
98 | CC(C)c1nc(CN2CCOCC2)cs1 | -7.49%
99 | CCc1nc(CN2CCCN(C(=O)C3CCOCC3)CC2)cs1 | -8.11%
100 | O=C(O)c1csc(S(=O)(=O)Nc2cccc(OCC(F)(F)F)c2)c1 | -13.1%
101 | O=C(CN1CCc2cncnc2C1)NCCOc1ccccc1 | -6.78%
102 | Cc1ccc(CC(=O)N2CCCC(c3nc(C)cs3)C2)cn1 (configuration not stated) | -8.13%
103 | CC(C)N1CCc2nnc(COc3cncnc3)n2CC1 | 2.7%
104 | c1nc(CN2CCC3(CC2)COCCN3CC2CC2)c[nH]1 | -1.26%
105 | CN(C)CCOCc1cncc2c1CCN(C1CCOC1)C2 (configuration not stated) | 9.68%
106 | Cc1ccc(N2CCO[C@H]3[C@H](OCC(=O)N4CCCC4)CC[C@@H]32)cc1 | -1.03%
107 | c1coc(CN2CCO[C@H]3[C@H](OCC4CC4)CC[C@@H]32)c1 | 5.22%
108 | CN(Cc1ccco1)[C@@H]1CN(C(=O)c2cnccn2)C[C@@H]2CCCO[C@@H]21 | 3.25%
109 | c1cncc(OC[C@@H]2CCC[C@@]23CNCCO3)c1 | 10.5%
110 | O=C(c1ccco1)N1CCCC2(CN(Cc3ccc(F)cc3)CCO2)C1 (configuration not stated) | 0.0288%
111 | Cc1cc(N2CCN(C(=O)[C@@H]3C[C@H]4C=C[C@@H]3C4)CC2)cc(C)n1 | -7.62%
112 | O=C(CN1C[C@H]2CC(OCc3ccccc3)C[C@H]2C1)N1CCOCC1 (some centres not stated) | -9.92%
